Measured values: ChEMBL document CHEMBL1132974 (J Med Chem, 2000)
“And” between values parts separate entries of the source, which are not always exact repeats. Equal entries are not always repeated. One block for each molecule: values may come before it.

Experiments:
[1] = target: Histamine H1 receptor (Cavia porcellus) (UniProt P31389); assay: Relative potency in guinea pig ileum whole segment; value ranges from 4 to 15; format: functional, tissue-based
[2] = target: Histamine H1 receptor (Cavia porcellus) (UniProt P31389); assay: Intrinsic activity of the compounddwas reported in guinea pig ileum whole segment; format: functional, tissue-based
Histamine H1 receptor [3] = target: T1, Histamine H1 receptor (Cavia porcellus, UniProt P31389); assay: Effective concentration for agonist activity in guinea pig ileum whole segment; format: functional, tissue-based
T1 sequence (P31389 whole entry): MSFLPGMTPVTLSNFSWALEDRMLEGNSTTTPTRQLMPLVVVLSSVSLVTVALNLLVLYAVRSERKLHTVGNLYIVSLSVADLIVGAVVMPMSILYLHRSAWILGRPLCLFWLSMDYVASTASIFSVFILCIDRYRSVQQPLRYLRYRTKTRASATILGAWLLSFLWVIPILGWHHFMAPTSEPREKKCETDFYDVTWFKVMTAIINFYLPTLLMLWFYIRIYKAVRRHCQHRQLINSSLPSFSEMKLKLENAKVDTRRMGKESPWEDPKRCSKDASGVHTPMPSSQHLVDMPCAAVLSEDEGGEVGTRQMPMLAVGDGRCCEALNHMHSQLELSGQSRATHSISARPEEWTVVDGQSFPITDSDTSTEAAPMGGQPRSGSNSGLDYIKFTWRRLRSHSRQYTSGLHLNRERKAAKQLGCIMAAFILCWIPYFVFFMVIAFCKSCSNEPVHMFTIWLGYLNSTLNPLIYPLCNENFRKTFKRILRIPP

[4] = target: Histamine H1 receptor (Cavia porcellus) (UniProt P31389); assay: Negative logarithm of receptor dissociation constant Kp was reported; format: functional
Summary of the method: (§1)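 Guinea-pig ileum (0.1 µM atropine, 37 °C Tyrode's). […] Where several partial-agonist concentrations were used, the overall value comes from a Kaumann-Marano plot with slope constrained to unity.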

[5] = target: Histamine H1 receptor (Rattus norvegicus) (UniProt P31390); assay: The compound was evaluated for intrinsic activity in relaxed rat aortic rings with intact endothelium, submaximally precontracted with 15.8 nM U-46,619; format: functional, tissue-based; design: unit not given here; conditions: Aorta
Target sequence in this assay (P31390 whole entry): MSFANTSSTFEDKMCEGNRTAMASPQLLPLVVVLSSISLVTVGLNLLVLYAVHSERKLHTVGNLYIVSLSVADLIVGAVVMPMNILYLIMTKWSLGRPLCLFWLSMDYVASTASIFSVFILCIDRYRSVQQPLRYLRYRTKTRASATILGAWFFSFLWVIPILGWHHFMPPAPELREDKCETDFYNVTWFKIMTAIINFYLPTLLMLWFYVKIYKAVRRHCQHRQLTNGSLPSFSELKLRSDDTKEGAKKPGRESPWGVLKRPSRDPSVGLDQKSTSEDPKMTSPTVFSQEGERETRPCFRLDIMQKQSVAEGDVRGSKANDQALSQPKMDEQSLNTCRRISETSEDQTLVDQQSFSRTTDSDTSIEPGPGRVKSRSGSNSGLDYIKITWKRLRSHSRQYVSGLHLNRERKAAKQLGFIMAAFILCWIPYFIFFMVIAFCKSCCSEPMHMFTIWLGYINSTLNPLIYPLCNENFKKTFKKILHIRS

Histamine H1 receptor [6] = target: T1, Histamine H1 receptor; assay: Antagonism of guinea pig ileum contraction at 100 nM mepyramine; format: functional, tissue-based; conditions: read-out: pA2 (converted)
Summary of the method: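 Guinea-pig whole ileal segments (2.0–2.5 cm), isotonic, preload 0.5 g, Tyrode's at 37 °C, 95% O2/5% CO2, with 0.1 µM atropine throughout. […] Apparent pA2 = −log c + log(r−1); full pA2 from Schild plot, slope fixed at 1.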

[7] = target: 5-hydroxytryptamine receptor 4 (Rattus norvegicus, UniProt Q62758); assay: Compound was evaluated for its antagonist affinity towards 5-hydroxytryptamine 4 receptor of rat; format: functional; conditions: read-out: pA2 (converted)
Sequence of 5-hydroxytryptamine receptor 4 (Q62758 whole entry): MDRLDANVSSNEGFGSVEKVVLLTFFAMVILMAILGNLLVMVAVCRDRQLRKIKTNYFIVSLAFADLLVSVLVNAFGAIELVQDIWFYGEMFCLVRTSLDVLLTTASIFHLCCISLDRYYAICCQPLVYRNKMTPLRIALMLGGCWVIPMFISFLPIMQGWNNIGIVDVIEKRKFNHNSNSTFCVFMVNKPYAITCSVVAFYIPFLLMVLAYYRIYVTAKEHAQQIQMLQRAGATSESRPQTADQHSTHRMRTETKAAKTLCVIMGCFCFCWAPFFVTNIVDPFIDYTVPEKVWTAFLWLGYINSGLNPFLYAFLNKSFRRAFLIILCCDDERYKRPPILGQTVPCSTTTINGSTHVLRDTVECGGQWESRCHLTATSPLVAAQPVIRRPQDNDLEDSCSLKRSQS
Summary of the method: (§2)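 Functional antagonism in rat tissues: α1D (thoracic aorta), 5-HT2A (tail artery), 5-HT4 (oesophageal tunica muscularis mucosae). Results are given as apparent pA2 from single-concentration rightward shifts, or pD'2 when only curve depression occurred.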

[8] = target: Beta-1 adrenergic receptor (Cavia porcellus, UniProt B0FL73); assay: Compound was evaluated for its antagonist affinity towards Beta-1 adrenergic receptor of guinea pig; format: functional; conditions: read-out: pA2 (converted)
Sequence of Beta-1 adrenergic receptor (B0FL73 whole entry): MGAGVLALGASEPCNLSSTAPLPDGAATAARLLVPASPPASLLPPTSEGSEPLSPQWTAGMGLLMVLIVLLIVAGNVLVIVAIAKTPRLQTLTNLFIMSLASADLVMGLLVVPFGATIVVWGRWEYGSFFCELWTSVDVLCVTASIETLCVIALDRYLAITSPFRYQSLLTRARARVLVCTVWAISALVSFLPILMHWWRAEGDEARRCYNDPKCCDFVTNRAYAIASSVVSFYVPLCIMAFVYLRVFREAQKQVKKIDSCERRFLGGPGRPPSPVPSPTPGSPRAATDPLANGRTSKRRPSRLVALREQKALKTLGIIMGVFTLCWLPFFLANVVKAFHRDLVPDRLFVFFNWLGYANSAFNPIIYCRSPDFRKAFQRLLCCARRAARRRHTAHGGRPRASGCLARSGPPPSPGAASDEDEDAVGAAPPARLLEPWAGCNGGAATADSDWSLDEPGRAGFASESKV
Summary of the method: (§3)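 Functional antagonism assays in guinea-pig tissues, each run with 1 µM mepyramine present: M3 (whole ileum), β1 (right atrium), 5-HT1B (iliac artery), 5-HT3 (quiescent ileal longitudinal muscle with myenteric plexus). Results are given as apparent pA2, or pD'2 when only curve depression occurred.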

Histamine H1 receptor [9] = target: T1, Histamine H1 receptor; assay: Compound was evaluated for mepyramine antagonism effects in guinea pig aorta (contraction) at a mepyramine concentration of 100 nM; format: functional, tissue-based; conditions: read-out: pA2 (converted)
Summary of the method: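 Guinea-pig aortic rings with endothelium damaged, isometric (10 mN), 37 °C Krebs-Henseleit. Agonist curves were run with mepyramine (100 nM, about 60 min) after threshold PGF2α precontraction. Apparent pA2 = −log c + log(r−1).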

[10] = target: T2, Alpha-1D adrenergic receptor (Rattus norvegicus, UniProt P23944); assay: Compound was evaluated for its antagonist affinity towards Alpha-1D adrenergic receptor of rat; format: functional; conditions: read-out: pA2 (converted); summary of the method: as §2
T2 sequence (P23944 whole entry): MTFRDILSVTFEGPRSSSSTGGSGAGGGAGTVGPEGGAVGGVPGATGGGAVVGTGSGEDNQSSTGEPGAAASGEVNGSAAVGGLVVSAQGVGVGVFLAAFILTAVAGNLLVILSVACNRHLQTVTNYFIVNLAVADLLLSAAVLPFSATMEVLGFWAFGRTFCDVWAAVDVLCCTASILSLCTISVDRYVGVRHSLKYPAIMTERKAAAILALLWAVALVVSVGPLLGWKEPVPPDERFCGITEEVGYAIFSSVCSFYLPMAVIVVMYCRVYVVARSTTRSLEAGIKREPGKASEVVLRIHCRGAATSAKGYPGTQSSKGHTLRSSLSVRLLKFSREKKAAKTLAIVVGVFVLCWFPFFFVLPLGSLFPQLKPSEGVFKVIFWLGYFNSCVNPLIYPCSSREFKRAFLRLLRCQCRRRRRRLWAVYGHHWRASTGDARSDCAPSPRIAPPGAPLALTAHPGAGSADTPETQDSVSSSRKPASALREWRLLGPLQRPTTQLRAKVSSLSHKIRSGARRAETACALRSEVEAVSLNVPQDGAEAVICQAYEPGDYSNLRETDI

[11] = target: Serotonin 3 (5-HT3) receptor; assay: Compound was evaluated for its antagonist affinity towards 5-hydroxytryptamine 3 receptor of guinea pig; format: functional, Cavia porcellus; summary of the method: as §3
Histamine H3 receptor = Histamine H3 receptor (Cavia porcellus, UniProt Q9JI35); assay: Compound was evaluated for its antagonist affinity towards Histamine H3 receptor of guinea pig; format: functional; conditions: read-out: pA2 (converted)
Sequence of Histamine H3 receptor (Q9JI35 whole entry): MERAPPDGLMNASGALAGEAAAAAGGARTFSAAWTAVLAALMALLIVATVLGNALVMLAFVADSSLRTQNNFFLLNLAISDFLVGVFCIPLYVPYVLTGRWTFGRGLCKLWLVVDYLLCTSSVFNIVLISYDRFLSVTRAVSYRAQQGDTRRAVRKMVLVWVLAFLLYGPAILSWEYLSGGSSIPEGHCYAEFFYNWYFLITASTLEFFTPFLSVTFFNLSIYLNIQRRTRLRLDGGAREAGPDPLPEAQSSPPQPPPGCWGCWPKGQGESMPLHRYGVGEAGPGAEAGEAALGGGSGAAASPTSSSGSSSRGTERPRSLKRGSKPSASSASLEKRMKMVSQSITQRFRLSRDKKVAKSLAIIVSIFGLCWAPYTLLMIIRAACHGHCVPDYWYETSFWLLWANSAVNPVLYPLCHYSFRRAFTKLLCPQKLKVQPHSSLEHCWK
Summary of the method: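 Electrically stimulated guinea-pig ileal longitudinal muscle with myenteric plexus, isometric (7.5 mN). Cumulative (R)-α-methylhistamine curves were run with and without test compound (20 min), with 1 µM mepyramine present. Values were apparent pA2, or pD'2 where curves were depressed.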

Histamine H2 receptor = Histamine H2 receptor (Cavia porcellus, UniProt P47747); assay: Compound was evaluated for its antagonist affinity towards Histamine H2 receptor of guinea pig; format: functional; conditions: read-out: pA2 (converted)
Sequence of Histamine H2 receptor (P47747 whole entry): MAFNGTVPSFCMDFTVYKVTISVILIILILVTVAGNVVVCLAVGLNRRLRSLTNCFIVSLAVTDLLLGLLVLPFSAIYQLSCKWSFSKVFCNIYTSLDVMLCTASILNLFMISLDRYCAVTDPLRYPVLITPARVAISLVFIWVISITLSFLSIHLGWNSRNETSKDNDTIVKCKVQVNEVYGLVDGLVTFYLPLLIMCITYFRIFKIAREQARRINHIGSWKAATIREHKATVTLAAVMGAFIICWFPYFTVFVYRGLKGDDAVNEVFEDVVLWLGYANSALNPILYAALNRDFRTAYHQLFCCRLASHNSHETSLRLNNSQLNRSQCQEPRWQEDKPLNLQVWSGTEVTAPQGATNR

Histamine H1 receptor [12] = target: T1, Histamine H1 receptor; assay: (§4) Effective concentration for agonism activity in Endothelium-Denuded guinea pig aortic segment; format: functional, tissue-based, Aorta
Summary of the method: (§5)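 Guinea-pig thoracic aortic rings (2–4 mm), endothelium rubbed off, isometric (10 mN), modified Krebs-Henseleit (1.80 mM Ca2+), 37 °C. Cimetidine, corticosterone and cocaine (30 µM each), prazosin and yohimbine (0.3 µM each) and propranolol (0.1 µM) were present. […] The pEC50 shift was corrected using untreated control preparations.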

[13] = target: Histamine H1 receptor (Rattus norvegicus) (UniProt P31390); assay: Compound was evaluated for mepyramine antagonism effects in rat aorta (relaxation) at a mepyramine concentration of 100 nM; conditions: read-out: pA2 (converted)
Target sequence in this assay (P31390 whole entry, looked up): as the sequence (P31390 whole entry) above

Histamine H1 receptor [14] = target: T1, Histamine H1 receptor; assay: (§6) Effective concentration for agonism activity in endothelium-denuded guinea pig aortic segment; format: functional, tissue-based, Aorta; summary of the method: as §5
[15] = target: Histamine H1 receptor (Cavia porcellus) (UniProt P31389); assay: Negative logarithm of receptor dissociation constant Kp was reported in guinea pig ileum whole segment; format: functional, tissue-based; summary of the method: as §1
[16] = target: 5-hydroxytryptamine receptor 2A (Rattus norvegicus, UniProt P14842); assay: Compound was evaluated for its antagonist affinity towards 5-hydroxytryptamine 2A receptor of rat; format: functional; conditions: read-out: pA2 (converted); summary of the method: as §2
Sequence of 5-hydroxytryptamine receptor 2A (P14842 whole entry): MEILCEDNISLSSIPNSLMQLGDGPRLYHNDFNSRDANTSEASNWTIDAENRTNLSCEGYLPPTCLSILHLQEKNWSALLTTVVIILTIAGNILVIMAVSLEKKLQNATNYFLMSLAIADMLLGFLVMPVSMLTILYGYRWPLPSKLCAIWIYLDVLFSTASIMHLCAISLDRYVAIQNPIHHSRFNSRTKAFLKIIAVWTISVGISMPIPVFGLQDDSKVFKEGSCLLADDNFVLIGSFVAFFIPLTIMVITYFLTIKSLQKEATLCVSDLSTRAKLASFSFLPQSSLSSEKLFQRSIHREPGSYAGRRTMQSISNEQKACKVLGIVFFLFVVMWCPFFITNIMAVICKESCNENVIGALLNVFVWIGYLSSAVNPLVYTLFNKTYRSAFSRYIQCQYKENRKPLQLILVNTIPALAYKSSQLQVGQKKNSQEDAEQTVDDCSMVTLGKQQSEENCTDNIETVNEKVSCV

[17] = target: Muscarinic acetylcholine receptor M3 (Cavia porcellus, UniProt Q8VH26); assay: Compound was evaluated for its antagonist affinity towards Muscarinic acetylcholine receptor M3 of guinea pig; format: functional; conditions: read-out: pA2 (converted); summary of the method: as §3
Sequence of Muscarinic acetylcholine receptor M3 (Q8VH26 whole entry): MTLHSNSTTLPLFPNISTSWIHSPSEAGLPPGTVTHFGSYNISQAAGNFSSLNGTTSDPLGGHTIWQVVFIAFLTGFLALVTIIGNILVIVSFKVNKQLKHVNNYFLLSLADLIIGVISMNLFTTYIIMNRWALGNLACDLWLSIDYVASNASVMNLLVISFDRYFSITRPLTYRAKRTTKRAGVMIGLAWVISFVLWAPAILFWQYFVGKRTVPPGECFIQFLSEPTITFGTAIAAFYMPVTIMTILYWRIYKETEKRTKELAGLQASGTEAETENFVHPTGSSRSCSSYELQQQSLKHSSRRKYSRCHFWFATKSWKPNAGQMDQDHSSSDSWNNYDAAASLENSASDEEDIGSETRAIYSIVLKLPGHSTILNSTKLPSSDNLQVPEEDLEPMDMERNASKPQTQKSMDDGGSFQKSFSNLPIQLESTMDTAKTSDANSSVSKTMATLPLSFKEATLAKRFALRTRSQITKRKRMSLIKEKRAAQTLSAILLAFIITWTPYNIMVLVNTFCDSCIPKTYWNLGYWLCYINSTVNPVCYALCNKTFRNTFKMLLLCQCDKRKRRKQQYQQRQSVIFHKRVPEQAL

Histamine H1 receptor [18] = target: Histamine H1 receptor (Rattus norvegicus, UniProt P31390); assay: Effective concentration for agonism activity in relaxed rat aortic rings with intact endothelium, submaximally precontracted with 15.8 nM U-46,619; format: functional, tissue-based, Aorta
Sequence of Histamine H1 receptor (Rattus norvegicus, UniProt P31390) (P31390 whole entry): as the sequence (P31390 whole entry) above

[19] = target: 5-hydroxytryptamine receptor 1B (Cavia porcellus); assay: Compound was evaluated for its antagonist affinity towards 5-hydroxytryptamine 1B receptor of guinea pig; conditions: read-out: pA2 (converted)
Rattus norvegicus = species: Rattus norvegicus; assay: tissue or blood; conditions: Aorta, read-out: Log EC50 (converted)
Cavia porcellus [20] = species: Cavia porcellus; assay: as §6; conditions: Aorta, read-out: Log EC50 (converted)
Cavia porcellus [21] = species: Cavia porcellus; assay: Effective concentration for agonism activity in guinea pig ileal whole segment; conditions: read-out: Log EC50 (converted)
Cavia porcellus [22] = species: Cavia porcellus; assay: as §4; conditions: Aorta, read-out: Log EC50 (converted)
[23] = target: Histamine H1 receptor (Cavia porcellus) (UniProt P31389); assay: Intrinsic activity was reported in guinea pig ileum whole segment.; format: functional, tissue-based
[24] = target: Histamine H1 receptor (Cavia porcellus) (UniProt P31389); assay: Relative potency in guinea pig ileum whole segment; value ranges from 0.4 to 0.6; format: functional, tissue-based
[25] = target: Histamine H1 receptor (Cavia porcellus) (UniProt P31389); assay: Intrinsic activity was reported in guinea pig ileal whole segment.; format: functional
[26] = target: Histamine H1 receptor (Cavia porcellus) (UniProt P31389); assay: Intrinsic activity was reported at a concentration of 10 uM; format: functional
[27] = target: Histamine H1 receptor (Rattus norvegicus) (UniProt P31390); assay: Relative potency was recorded in relaxed rat aortic rings; value ranges from […] to […]; format: functional, tissue-based; conditions: Aorta
Target sequence in this assay (P31390 whole entry): as above

[28] = target: Histamine H1 receptor (Rattus norvegicus) (UniProt P31390); assay: The compound was evaluated for intrinsic activity i.e. maximum histamine controls relative to contraction evoked by 10 uM PGF2-alpha in relaxed rat aortic rings; format: functional, tissue-based; conditions: Aorta
Target sequence in this assay (P31390 whole entry): as above

[29] = target: Histamine H1 receptor (Cavia porcellus) (UniProt P31389); assay: Intrinsic activity was reported in endothelium-denuded guinea pig(pre contracted with PGF-2 alpha) at a concentration of 10 uM; format: functional
Summary of the method: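 Endothelium-denuded guinea-pig aortic rings, set up as in the contraction assay, challenged twice with PGF2α (10 µM). Rings were precontracted with a threshold PGF2α level (usually 0.4–1.5 µM, 10–20% of the 10 µM response).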

[30] = target: Histamine H1 receptor (Cavia porcellus) (UniProt P31389); assay: Relative potency was recorded in endothelium-denuded guinea pig; value ranges from 5.68 to 5.93; format: functional; summary of the method: as §5
[31] = target: Histamine H1 receptor (Cavia porcellus) (UniProt P31389); assay: pA2 was recorded in endothelium-denuded guinea pig(pre contracted with PGF-2 alpha).value ranges from 5.66 to 6.19
[32] = target: Histamine H1 receptor (Rattus norvegicus) (UniProt P31390); assay: concentration of mepyramine was determined
Target sequence in this assay (P31390 whole entry, looked up): as the sequence (P31390 whole entry) above

[33] = target: Histamine H1 receptor (Cavia porcellus) (UniProt P31389); assay: Relative potency in guinea pig ileum whole segment; value ranges from 51 to 88; format: functional, tissue-based
[34] = target: Histamine H1 receptor (Rattus norvegicus) (UniProt P31390); assay: Relative potency was recorded in relaxed rat aortic rings with intact endothelium, submaximally precontracted with 15.8 nM U-46,619; value ranges from 244 to 450.; format: functional, tissue-based; conditions: Aorta
Target sequence in this assay (P31390 whole entry): as above

Cavia porcellus [35] = species: Cavia porcellus; assay: Mepyramine concentration required to antagonise histaprodifens compound induced effects in guinea pig or rat assays; format: functional, organism-based
[36] = target: Histamine H1 receptor (Cavia porcellus) (UniProt P31389); assay: concentration of mepyramine was determined; format: functional

Sequence of Histamine H1 receptor (Cavia porcellus) (P31389 whole entry): as the sequence (P31389 whole entry) above

Relative potency [1]: 8
Emax [2]: 28
EC50 (Histamine H1 receptor [3]): 2.57 µM
pKp [4]: 5.37
SMILES: NCCc1c[nH]c(C(c2ccccc2)c2ccccc2)n1

Emax [5]: 51 and 55
Kb (Histamine H1 receptor [6]): 0.000776 µM and 0.00138 µM
Kb [7]: > 1.58 µM
Kb [8]: 26.3 µM
Kb (Histamine H1 receptor [9]): 0.00251 µM
Kb [10]: 7.76 µM
pA2 [11]: < 5.8
Kb (Histamine H3 receptor): > 1.58 µM
Kb (Histamine H2 receptor): 26.3 µM
EC50 (Histamine H1 receptor [12]): 0.12 µM
Kb [13]: 0.0105 µM
EC50 (Histamine H1 receptor [14]): 0.832 µM
pKp [15]: 6.4
Kb [16]: 3.72 µM
Kb [17]: 1.15 µM
EC50 (Histamine H1 receptor [18]): 0.17 µM
Kb [19]: > 31.6 µM
EC50 (Histamine H1 receptor [3]): 0.0832 µM
SMILES: CN(C)CCc1c[nH]c(CCC(c2ccccc2)c2ccccc2)n1

SMILES: NCCc1c[nH]cn1 [HISTAMINE]
EC50 (Rattus norvegicus): 4.47 µM
EC50 (Cavia porcellus [20]): 2.24 µM
EC50 (Cavia porcellus [21]): 0.2 µM
EC50 (Cavia porcellus [22]): 0.316 µM

Emax [23]: 50
Relative potency [24]: 0.5
EC50 (Histamine H1 receptor [3]): 40.7 µM
pKp [4]: 3.87
SMILES: NCCc1c[nH]c(CC(c2ccccc2)c2ccccc2)n1

Emax [25]: 2
Emax [26]: 0
pA2 [27]: 5.72
Emax [28]: 0
Emax [29]: 0
pA2 [30]: 5.8
pA2 [31]: 5.92
pKp [4]: 5.94
SMILES: NCCc1c[nH]c(CCCC(c2ccccc2)c2ccccc2)n1

Emax [5]: 21
Concentration [32]: 100 nM
Emax [23]: 28
pKp [15]: 6.52
Relative potency [33]: 67
Relative potency [34]: 331
EC50 (Histamine H1 receptor [18]): 1.35 µM
EC50 (Histamine H1 receptor [3]): 0.295 µM
SMILES: c1ccc(C(CCc2nc(CCN3CCCC3)c[nH]2)c2ccccc2)cc1

Emax [5]: 55
pA2 [11]: < 5.8
pKp [15]: 6.45
Concentration [36]: 0.003 µM and 0.005 µM
SMILES: CNCCc1c[nH]c(CCC(c2ccccc2)c2ccccc2)n1
Concentration (Cavia porcellus [35]): 0.1 µM
